PRMT1 FP inh = inhibitors of human PRMT1; Q99873; inhibition, % at 2.79 µM; 1.3% of 370,000 active; AID 652257; recombinant PRMT1, activity-based probe fluorescence polarization;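 active = inhibition above about 21% made by adding two undisclosed values, limit read from the data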
SIAE primary = blocks human sialic acid acetylesterase | 0.69% of 370,000 active | Q9HAT2 | SIAE FP-Rh probe binding, fluorescence polarization | inhibition, % at 9.66 µM;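 active = inhibition above a cutoff: mean of compounds within the control limits plus 3 SD of those, cut at about 17% in these data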;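 note: 0% = plate median of compound wells and 100% = probe without SIAE protein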
TCR-CD3 inh = blocks the human TCR-CD3 interaction; TAMRA-labeled TCR probe fluorescence, biochemical; inhibition, % at 9.4 µM; 0.37% of 360,000 active; in the data active = inhibition above about 19%;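 note: recombinant mutant TCR 2C K166C tagged with TAMRA read by polarization; 0% = receptor in buffer alone and 100% = receptor with positive control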
ABHD4 inh = inhibitors of mouse ABHD4. purified mABHD4, FP-Rh probe fluorescence polarization. 0.54% of 370,000 active. Q8VD66. inhibition, % at 8.92 µM;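 active = inhibition exceeding the mean over every tested compound plus 3 SD, cut at about 30% in these data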;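 note: 0% = plate median of compound wells and 100% = S159A mutant with DMSO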
Target sequence (Q8VD66 whole entry, looked up): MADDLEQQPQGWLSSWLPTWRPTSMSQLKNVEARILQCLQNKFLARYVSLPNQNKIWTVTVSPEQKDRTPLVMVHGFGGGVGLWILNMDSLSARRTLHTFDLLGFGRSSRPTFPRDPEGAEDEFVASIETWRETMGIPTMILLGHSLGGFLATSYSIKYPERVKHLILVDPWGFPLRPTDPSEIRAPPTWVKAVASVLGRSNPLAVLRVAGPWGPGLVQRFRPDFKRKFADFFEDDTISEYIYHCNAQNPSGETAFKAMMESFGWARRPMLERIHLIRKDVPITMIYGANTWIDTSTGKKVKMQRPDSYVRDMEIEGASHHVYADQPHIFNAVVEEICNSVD
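system = mouse ABHD4 enzyme, wild type | medium = HEPES pH 7.0, NaCl, Pluronic buffer | also added = FP-Rh probe | incubation = Enzyme–compound pre-incubation 45 min, then probe 60 min, both 25 °C | technique = fluorescence polarization, excitation 525 nm, emission 598 nm, BODIPY TMR filters | controls = S159A mutant high control, sample median low control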
HTRA1 inhibitor = inhibitors of human serine peptidase HTRA1 | Q92743 | recombinant HTRA1, FP-rhodamine activity-based probe, fluorescence polarization | inhibition, % at 5.96 µM | 0.5% of 340,000 active; in the data active = inhibition above about 36%;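 note: 0% = enzyme with DMSO and 100% = wells lacking enzyme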
PAD4 FP inh = PAD4 (human) enzyme inhibition | Q9UM07 | 0.41% of 330,000 active | inhibition, % at 6.36 µM | recombinant PAD4, RCA probe fluorescence polarization;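 active = percent inhibition above a cutoff equal to the mean of all tested compounds plus 3 SD, cut at about 15% in these data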;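 note: 0% = PAD4 with RCA probe and DMSO and 100% = probe without PAD4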
PRMT1 confirm = PRMT1 (human) inhibition, FP confirmation; shares compounds with PRMT1 FP inh; recombinant His-PRMT1, activity-based probe fluorescence polarization; inhibition, % at 2.79 µM; 42% of 3,300 active;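 active = mean inhibition across replicates above the hit cutoff derived for the earlier primary screen, cut at about 22% in these data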
An asterisk follows results filed as active. Rows were chosen to be rich in hits. Some 2.9% of all compounds tested hit in one or more screens of this group.

Screening CCOC(=O)NC(=O)C(/C=N/c1sccc1C(=O)OC)=C(\C)O returned PRMT1 FP inh 45.0*, SIAE primary -1.0, TCR-CD3 inh 6.3, ABHD4 inh 15.6, PAD4 FP inh -0.3 and PRMT1 confirm 0.1.
COCCn1c(C)cc(C2=NNC(=Nc3ccccc3)SC2)c1C was read as PRMT1 FP inh 6.5, SIAE primary 5.7, TCR-CD3 inh 1.0, ABHD4 inh 11.4, HTRA1 inhibitor 15.7 and PAD4 FP inh 1.8.
Screening CCOC(=O)[C@@]12CCCC3=C1N(CCC3)C(=O)[C@H]2CC(=O)N1CCCC1 returned PRMT1 FP inh -2.3, SIAE primary -2.3 and ABHD4 inh 1.0.
COC(=O)c1cc2c(c3c4cc(OC)ccc4n(S(=O)(=O)c4ccc(F)cc4)c13)C(=O)N(C)C2 was read as PRMT1 FP inh 2.4, SIAE primary 6.2, TCR-CD3 inh -0.8 and ABHD4 inh -2.2.
Cc1c(C(c2cc(O)ccc2O)c2c(C)n(C)n(-c3ccccc3)c2=O)c(=O)n(-c2ccccc2)n1C was read as PRMT1 FP inh 32.7*, SIAE primary 6.5, TCR-CD3 inh -12.6, ABHD4 inh 10.6, HTRA1 inhibitor -3.6 and PRMT1 confirm 6.1.
Screening Cc1ccccc1C(=O)N1CCC(Oc2cccnc2)CC1 returned PRMT1 FP inh -1.1, SIAE primary 12.0 and ABHD4 inh -0.2.
Screening CCN(CC)CCN1C(=O)c2cccc3cc(N)cc(c23)C1=O returned PRMT1 FP inh 24.9*, SIAE primary -0.6, TCR-CD3 inh -8.7, ABHD4 inh -7.0, HTRA1 inhibitor 6.8, PAD4 FP inh 1.9 and PRMT1 confirm 22.2*.
`N=c1c2c(ccn1Cc1ccccc1)Oc1ccc3ccccc3c1C2c1ccccc1` (centres undefined) gave PRMT1 FP inh -2.5, SIAE primary -110.2 and ABHD4 inh -99.3.
For O=c1cc(CN2CCOCC2)c2ccc(O)c(O)c2o1 the results were PRMT1 FP inh 6.7, SIAE primary 7.6, TCR-CD3 inh -0.7, ABHD4 inh 17.0, HTRA1 inhibitor -0.6 and PAD4 FP inh -1.8.
`COC(=O)C1=CC(=O)C=C(OC)[C@@]12Oc1cc(C)cc(OC)c1C2=O` gave PRMT1 FP inh 88.4*, SIAE primary 0.5, ABHD4 inh 9.4 and PRMT1 confirm 84.5*.
For CCC(=O)/C=C1/Sc2ccccc2N1CC the results were PRMT1 FP inh 28.6*, SIAE primary 10.2, TCR-CD3 inh -5.9, ABHD4 inh 26.0, HTRA1 inhibitor 7.0, PAD4 FP inh -6.0 and PRMT1 confirm 26.8*.
Screening CCN(CC)c1ccc(NC(=O)c2ccccc2)cc1S(=O)(=O)Nc1ccccc1OC returned PRMT1 FP inh 26.6*, SIAE primary -32.5, TCR-CD3 inh 3.9, ABHD4 inh -32.5, HTRA1 inhibitor -45.2, PAD4 FP inh 1.8 and PRMT1 confirm 10.1.
Screening CC(=O)Nc1ccc(SCC(=O)c2c(N)n(Cc3ccccc3)c(=O)n(C)c2=O)cc1 returned PRMT1 FP inh 25.4*, SIAE primary -2.0, TCR-CD3 inh 2.3, ABHD4 inh 1.4, HTRA1 inhibitor -2.8, PAD4 FP inh 3.6 and PRMT1 confirm 17.8.
For COc1cc(NC(=O)NC2CCCCN(Cc3cccc(Cl)c3)C2=O)cc(OC)c1 (centres undefined) the results were PRMT1 FP inh -0.4, SIAE primary 7.1 and ABHD4 inh -2.2.
CCOC(=O)c1c(NC(=S)Nc2ccccc2)sc2c1CCN(CC)C2 was read as PRMT1 FP inh 27.5*, SIAE primary -6.9, TCR-CD3 inh -15.3, ABHD4 inh -20.8, HTRA1 inhibitor -6.6, PAD4 FP inh -2.2 and PRMT1 confirm 11.4.
For C=CCN1C(=O)/C(=c2\sc3nc(=O)c(Cc4ccccc4Cl)nn3c2=O)c2ccccc21 the results were PRMT1 FP inh 26.9*, SIAE primary -0.2, TCR-CD3 inh -2.1, ABHD4 inh 4.8, HTRA1 inhibitor -2.4, PAD4 FP inh 0.5 and PRMT1 confirm 18.4.
For O=C(Nc1ccc(Cl)cc1)C(Cl)C(=O)c1ccccc1 (centres undefined) the results were PRMT1 FP inh 77.5*, SIAE primary 0.2, TCR-CD3 inh 0.1, ABHD4 inh -1.3, HTRA1 inhibitor -10.4, PAD4 FP inh 2.0 and PRMT1 confirm 78.4*.
CC1OC(Nc2ccc(N=Nc3ccccc3)cc2)C(O)C(O)C1O (centres undefined) was read as PRMT1 FP inh -0.9, SIAE primary 2.9, TCR-CD3 inh 3.2, ABHD4 inh 6.3, HTRA1 inhibitor 6.3 and PAD4 FP inh -3.8.
`CCCc1nc2c(sc3nc4c(cc32)COC(C)(C)C4)c(=O)n1Cc1ccco1` gave PRMT1 FP inh 30.5*, SIAE primary -1.7, TCR-CD3 inh 5.4, ABHD4 inh 1.0, HTRA1 inhibitor -17.5, PAD4 FP inh -2.1 and PRMT1 confirm 9.1.
Screening C/C(C=NNC(=O)CSc1nnc(-c2ccc(Cl)cc2)n1-c1ccc(C)cc1)=C\c1ccccc1 returned PRMT1 FP inh -2.5, SIAE primary -4.3 and ABHD4 inh 0.1.
O=C(OCC(=O)N1N=C(c2ccc(Cl)cc2)CC1c1ccco1)c1cccnc1 (centres undefined) was read as PRMT1 FP inh 39.6*, SIAE primary -8.6, TCR-CD3 inh -4.2, ABHD4 inh 7.8, HTRA1 inhibitor -9.1, PAD4 FP inh -3.4 and PRMT1 confirm 8.2.
`COc1ccc2cc3c(N)c(C(=O)N4CCCC4)sc3nc2c1` gave PRMT1 FP inh 40.8*, SIAE primary -0.1, TCR-CD3 inh -0.8, ABHD4 inh -9.0, PAD4 FP inh -1.9 and PRMT1 confirm -0.1.
CCOC(=O)c1sc(NC(=O)C2=COCCO2)c(C#N)c1C was read as PRMT1 FP inh 12.3, SIAE primary -7.7, TCR-CD3 inh 4.4, ABHD4 inh -1.0, HTRA1 inhibitor -0.8 and PAD4 FP inh -1.4.
Fc1ccc(CSc2nnc3ccccn23)c(Cl)c1 was read as PRMT1 FP inh 45.6*, SIAE primary 2.9, TCR-CD3 inh -0.9, ABHD4 inh 5.7, HTRA1 inhibitor -1.2, PAD4 FP inh 1.8 and PRMT1 confirm -2.5.
For Cc1sc2ccccc2[n+]1CCC(C)S(=O)(=O)[O-] (centres undefined) the results were PRMT1 FP inh 36.3*, SIAE primary -2.5, TCR-CD3 inh 1.7, ABHD4 inh 6.5, HTRA1 inhibitor 6.9, PAD4 FP inh 8.8 and PRMT1 confirm 33.7*.
`O=S(=O)(c1ccccc1)c1nc(-c2ccco2)oc1NCc1cccnc1` gave PRMT1 FP inh 32.4*, SIAE primary 6.6, TCR-CD3 inh 2.9, ABHD4 inh 1.6, HTRA1 inhibitor 1.6, PAD4 FP inh -2.1 and PRMT1 confirm 4.3.
Screening COC(=O)C1=C(C)N(Cc2ccccc2C(F)(F)F)C(=NCc2ccc(C(F)(F)F)cc2)NC1c1ccccc1 (centres undefined) returned PRMT1 FP inh 0.1, SIAE primary -4.8, TCR-CD3 inh -2.8 and ABHD4 inh 14.4.
O=C(O)CN1C(=O)/C(=C\c2ccccc2OCc2ccc(F)cc2)SC1=S was read as PRMT1 FP inh 24.9*, SIAE primary -12.8, TCR-CD3 inh 2.8, ABHD4 inh -38.1, HTRA1 inhibitor -46.9, PAD4 FP inh -1.6 and PRMT1 confirm -1.1.
